Measurements taken from ChEMBL document CHEMBL1128453, “Peptidyl alpha-ketoheterocyclic inhibitors of human neutrophil elastase. 3. In vitro and in vivo potency of a series of peptidyl alpha-ketobenzoxazoles” (J Med Chem, 1995).

Legend:
Chymotrypsinogen A = Chymotrypsinogen A (Bos taurus, UniProt P00766); experiment: Binding affinity towards chymotrypsin
Cathepsin G = target: T1, Cathepsin G (Homo sapiens, UniProt P08311); experiment: Binding affinity towards cathepsin G
T1 sequence (P08311 whole entry): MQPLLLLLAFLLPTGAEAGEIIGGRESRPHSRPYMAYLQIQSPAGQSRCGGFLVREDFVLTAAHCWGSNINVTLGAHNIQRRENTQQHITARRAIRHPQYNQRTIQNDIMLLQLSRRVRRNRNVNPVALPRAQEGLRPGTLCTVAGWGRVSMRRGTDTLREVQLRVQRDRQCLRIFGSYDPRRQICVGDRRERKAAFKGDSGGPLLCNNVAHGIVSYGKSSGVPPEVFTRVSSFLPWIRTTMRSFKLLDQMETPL

Neutrophil elastase = target: T2, Neutrophil elastase (Homo sapiens, UniProt P08246); experiment: Inhibition of human neutrophil elastase-catalyzed hydrolysis of the synthetic substrate MeO-Suc-Ala-Ala-Pro-Val-pNa
T2 sequence (P08246 whole entry): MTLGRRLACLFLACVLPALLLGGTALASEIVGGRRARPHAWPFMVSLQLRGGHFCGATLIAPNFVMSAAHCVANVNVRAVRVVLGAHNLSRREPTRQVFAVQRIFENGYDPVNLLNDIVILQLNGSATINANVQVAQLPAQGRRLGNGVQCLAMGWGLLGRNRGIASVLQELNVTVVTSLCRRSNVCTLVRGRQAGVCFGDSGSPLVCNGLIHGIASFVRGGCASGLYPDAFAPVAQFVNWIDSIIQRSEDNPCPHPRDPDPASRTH

Papain = target: T3, Papain (Carica papaya, UniProt P00784); experiment: Binding affinity towards papain
T3 sequence (P00784 whole entry): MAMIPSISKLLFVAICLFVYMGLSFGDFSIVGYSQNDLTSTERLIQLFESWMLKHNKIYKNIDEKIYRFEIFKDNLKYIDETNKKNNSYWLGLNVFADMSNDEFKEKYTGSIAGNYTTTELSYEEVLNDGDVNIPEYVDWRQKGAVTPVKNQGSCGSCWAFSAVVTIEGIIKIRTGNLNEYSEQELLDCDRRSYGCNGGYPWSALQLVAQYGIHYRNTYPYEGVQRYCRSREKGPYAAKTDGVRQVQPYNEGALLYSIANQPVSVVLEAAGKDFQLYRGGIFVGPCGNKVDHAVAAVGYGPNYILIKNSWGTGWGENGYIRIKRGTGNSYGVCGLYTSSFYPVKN

[1] = Percentage reduction in erythrocytes following elastase challenge/treatment.; format: functional; set-up: concentration or dose not given beside the values
How it was run: (§1)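 Male Syrian hamsters (90–110 g), anaesthetised with brevital sodium (30 mg/kg ip), received intratracheal HNE (400 μg in 0.01 M PBS). Test agent was given intratracheally, either admixed with the enzyme or predosed (shortest interval 6 h). Dose interval is the longest with significant lesion inhibition. At 24 h, wet lung weight/body weight and lavage red/white cells (Coulter) were measured. Results are % reduction scaled between the HNE and saline controls (p = 0.05).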

Prothrombin = Prothrombin (Homo sapiens, UniProt P00734); experiment: Binding affinity towards thrombin
[2] = Percent reduction in leukocytes following elastase challenge/treatment.; format: functional; set-up: concentration or dose not given beside the values; how it was run: as §1
Serine protease 1 = Serine protease 1 (Homo sapiens, UniProt P07477); experiment: Binding affinity towards trypsin
Sequence of Serine protease 1 (P07477 whole entry): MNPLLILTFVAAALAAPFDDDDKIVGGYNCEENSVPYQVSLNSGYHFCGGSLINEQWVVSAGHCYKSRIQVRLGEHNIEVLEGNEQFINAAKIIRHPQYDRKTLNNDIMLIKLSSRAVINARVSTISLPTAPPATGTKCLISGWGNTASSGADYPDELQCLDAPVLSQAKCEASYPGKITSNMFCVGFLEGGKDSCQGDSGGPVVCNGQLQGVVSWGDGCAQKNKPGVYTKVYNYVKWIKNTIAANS

[3] = target: T4, Angiotensin-converting enzyme (Rattus norvegicus, UniProt P47820); experiment: Biological activity was measured against Angiotensin I converting enzyme
T4 sequence (P47820 whole entry): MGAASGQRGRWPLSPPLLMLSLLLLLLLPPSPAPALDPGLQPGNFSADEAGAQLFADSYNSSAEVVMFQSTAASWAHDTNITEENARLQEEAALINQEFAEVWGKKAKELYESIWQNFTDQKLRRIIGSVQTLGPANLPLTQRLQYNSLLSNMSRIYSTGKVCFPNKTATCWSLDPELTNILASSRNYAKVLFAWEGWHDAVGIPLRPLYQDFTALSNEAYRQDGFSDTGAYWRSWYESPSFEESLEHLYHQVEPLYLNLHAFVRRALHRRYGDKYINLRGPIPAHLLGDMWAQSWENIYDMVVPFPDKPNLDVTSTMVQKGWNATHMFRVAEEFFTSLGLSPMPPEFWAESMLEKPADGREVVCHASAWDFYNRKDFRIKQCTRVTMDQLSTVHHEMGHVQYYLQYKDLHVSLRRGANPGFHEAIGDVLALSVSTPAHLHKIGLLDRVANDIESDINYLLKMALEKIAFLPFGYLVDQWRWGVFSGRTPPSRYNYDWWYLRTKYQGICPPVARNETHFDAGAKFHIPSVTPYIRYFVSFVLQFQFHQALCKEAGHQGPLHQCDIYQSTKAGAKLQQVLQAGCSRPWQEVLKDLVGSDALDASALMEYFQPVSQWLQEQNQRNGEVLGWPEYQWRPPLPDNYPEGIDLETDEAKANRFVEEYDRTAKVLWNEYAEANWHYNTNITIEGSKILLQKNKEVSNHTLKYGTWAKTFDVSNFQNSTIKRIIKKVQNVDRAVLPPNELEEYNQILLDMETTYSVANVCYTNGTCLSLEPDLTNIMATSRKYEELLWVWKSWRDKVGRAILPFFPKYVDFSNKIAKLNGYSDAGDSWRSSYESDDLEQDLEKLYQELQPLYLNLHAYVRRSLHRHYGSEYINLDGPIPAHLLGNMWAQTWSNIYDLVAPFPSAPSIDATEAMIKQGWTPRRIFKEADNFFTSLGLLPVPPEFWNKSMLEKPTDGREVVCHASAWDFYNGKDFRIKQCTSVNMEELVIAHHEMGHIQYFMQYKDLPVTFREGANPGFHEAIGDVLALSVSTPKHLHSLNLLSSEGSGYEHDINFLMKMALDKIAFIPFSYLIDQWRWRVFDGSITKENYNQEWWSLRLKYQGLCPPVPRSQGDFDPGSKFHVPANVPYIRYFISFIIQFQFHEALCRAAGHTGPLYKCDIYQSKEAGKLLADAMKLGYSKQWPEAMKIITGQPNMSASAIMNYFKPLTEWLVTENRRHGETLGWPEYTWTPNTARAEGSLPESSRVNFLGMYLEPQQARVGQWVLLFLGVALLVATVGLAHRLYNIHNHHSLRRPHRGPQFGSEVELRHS

[4] = target: T5, Neutrophil elastase (Homo sapiens) (UniProt P08246); settings: Lung
T5 sequence (whole entry): T2 sequence (P08246 whole entry)

- Ki (Chymotrypsinogen A): 92 µM
- Ki (Cathepsin G): > 2 mM
- Ki (Neutrophil elastase): 0.2 nM
- Ki (Papain): > 200 µM
- Ki (Prothrombin): > 50 µM
- Ki (Serine protease 1): > 50 µM
- Ki [3]: > 200 µM
- Lw/Bw [4]: 54
SMILES: CC(C)[C@H](NC(=O)[C@@H]1CCCN1C(=O)[C@@H](NC(=O)c1ccc(C(=O)NS(=O)(=O)c2ccc(Cl)cc2)cc1)C(C)C)C(=O)c1nc2cc(C(N)=O)ccc2o1
- Reduction [1]: 64%
- Reduction [2]: 53%
